From ChEMBL document CHEMBL4715714, “Design, synthesis and biological evaluation of thiosemicarbazones, hydrazinobenzothiazoles and arylhydrazones as anticancer agents with a potential to overcome multidrug resistance” (Eur J Med Chem, 2016)
The source made the active and inactive calls. The calls are words filed in the database; no cut-off is given here.

How the values were obtained:
HFF = test: Cytotoxicity against human HFF cells by MTT assay
[1] = Selectivity ratio of IC50 for human MES-SA cells to IC50 for human MES-SA/DX5 cells incubated for 72 hrs by MTT assay; type: functional
In short: (§1)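 The selectivity ratio is the IC50 in P-gp-negative parental cells divided by the IC50 in the P-gp-positive resistant partner.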

A2780 = test: Cytotoxicity against human A2780 cells assessed as inhibition of cell proliferation incubated for 72 hrs by MTT assay; type: functional, cell-based; settings: for IC50: A2780, 72 h
In short: (§2)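 Cells were seeded (10000/well for A2780, 5000/well for MES-SA/Dx5 and KB-3-1/V1) and left to attach 12 h, then exposed to compound for 72 h. Medium was removed, and MTT (0.83 mg/mL) was added for 1 h at 37 °C. Cells were lysed in DMSO and absorbance read at 540 nm. Signal was corrected for unstained lysate background, normalized to untreated cells, and IC50 taken from a sigmoidal dose-response fit.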

[2] = (§3) Cytotoxicity against human A2780adr cells assessed as inhibition of cell proliferation incubated for 72 hrs by MTT assay; type: functional, cell-based; settings: A2780 ADR
In short: as §2

KB-V1 [3] = test: Cytotoxicity against human KB-V1 cells assessed as inhibition of cell proliferation incubated for 72 hrs by MTT assay; type: functional, cell-based; settings: KB-V1, 72 h
In short: as §2

MES-SA [4] = test: Cytotoxicity against human MES-SA cells transfected with mCherry fluorescent protein assessed as inhibition of cell proliferation incubated for 72 hrs by fluorescent assay; type: functional, cell-based
In short: (§4)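 MES-SA and MES-SA/Dx5 cells were made to stably express mCherry by lentiviral transduction. Cells were seeded at 5000 (96-well) or 2500 (384-well) per well, allowed to attach 24 h, then treated with compound dilutions for 72 h. Viability was read as fluorescence, excitation 585 nm, emission 610 nm.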

MES-SA [5] = test: Cytotoxicity against human MES-SA cells assessed as inhibition of cell proliferation incubated for 72 hrs by MTT assay; type: functional, cell-based
In short: as §2

KB 3-1 = test: Cytotoxicity against human KB-3-1 cells assessed as inhibition of cell proliferation incubated for 72 hrs by MTT assay; type: functional, cell-based; settings: KB 3-1, 72 h
In short: as §2

MES-SA/Dx5 [6] = test: Cytotoxicity against human MES-SA/DX5 cells transfected with mCherry fluorescent protein incubated for 72 hrs in presence of efflux pump inhibitor, Tariquidar by fluorescence assay; type: functional, cell-based
In short: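 The mCherry-expressing cells (lentiviral) were seeded at 5000 or 2500 per well, attached for 24 h, and exposed 72 h to compounds with Tariquidar coadministered. Live-cell signal was fluorescence at 585 nm excitation and 610 nm emission.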

MES-SA/Dx5 [7] = test: Cytotoxicity against human MES-SA/DX5 cells assessed as inhibition of cell proliferation incubated for 72 hrs by MTT assay; type: functional, cell-based; settings: MES-SA/Dx5, 72 h
In short: as §2

MES-SA/Dx5 [8] = test: Cytotoxicity against human MES-SA/DX5 cells transfected with mCherry fluorescent protein assessed as inhibition of cell proliferation incubated for 72 hrs by fluorescent assay; type: functional, cell-based; settings: Homo sapiens, MES-SA/Dx5, 72 h
In short: as §4

MES-SA/Dx5 [9] = test: Cytotoxicity against human MES-SA/DX5 cells incubated for 72 hrs in presence of efflux pump inhibitor, Tariquidar by MTT assay; type: functional, cell-based
In short: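 Run as the 72 h MTT viability readout (12 h attachment, MTT 0.83 mg/mL for 1 h, DMSO lysis, A540), with the P-gp inhibitor Tariquidar at 1 µM co-present. IC50 came from sigmoidal fits of 2 to 4 independent experiments.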

[10] = Selectivity ratio of IC50 for human MES-SA cells transfected with mCherry to IC50 for human MES-SA/DX5 cells transfected with mCherry incubated for 72 hrs by fluorescent assay; type: functional
[11] = Selectivity ratio of IC50 for human KB-3-1 cells to IC50 for human KB-V1 cells incubated for 72 hrs by MTT assay; type: functional
In short: as §1

KB-V1 [12] = test: Cytotoxicity against human KB-V1 cells assessed as inhibition of cell proliferation incubated for 72 hrs in presence of efflux pump inhibitor, Tariquidar by MTT assay; type: functional, cell-based
[13] = Selectivity ratio of IC50 for human A2780 cells to IC50 for human A2780adr cells incubated for 72 hrs by MTT assay; type: functional
In short: as §1

A2780 ADR [14] = test: Cytotoxicity against human A2780adr cells assessed as inhibition of cell proliferation incubated for 72 hrs in presence of efflux pump inhibitor, Tariquidar by MTT assay; type: functional, cell-based
A2780 ADR [15] = test: as §3; type: functional, cell-based
In short: as §2

MES-SA/Dx5 [16] = test: Reduction in P-gp expression in human MES-SA/DX5 cells at IC20 concentration incubated for 5 days by calcein-AM staining based flow cytometric analysis; type: functional, cell-based; settings: time 5.0 day
In short: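 MES-SA/Dx5 cells were grown 5 days with compound at IC20 values calculated from viability assays, then recovered in drug-free medium refreshed every fifth day. At 80% confluency, cells were stained with Calcein AM with or without verapamil, with TO-PRO-3 excluding dead cells, and analysed by flow cytometry for the P-gp-negative fraction.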

[17] = Homo sapiens, MES-SA, 72 h, read-out: IC50
[18] = Homo sapiens, MES-SA, 72 h, read-out: pIC50 (converted)

Row | SMILES | Activity (HFF) | Ratio IC50 [1] | IC50 (A2780; read-out: IC50) | IC50 (A2780; read-out: pIC50 (converted)) | IC50 ([2]; read-out: IC50) | IC50 ([2]; read-out: pIC50 (converted)) | IC50 (KB-V1 [3]; read-out: IC50) | IC50 (KB-V1 [3]; read-out: pIC50 (converted)) | IC50 (MES-SA [4]; [17]) | IC50 (MES-SA [5]; read-out: IC50) | IC50 (MES-SA [5]; read-out: pIC50 (converted)) | IC50 (KB 3-1; read-out: IC50) | IC50 (KB 3-1; read-out: pIC50 (converted)) | Activity (MES-SA/Dx5 [6]) | IC50 (MES-SA/Dx5 [7]; read-out: IC50) | IC50 (MES-SA/Dx5 [7]; read-out: pIC50 (converted)) | IC50 (MES-SA/Dx5 [8]; read-out: IC50) | Activity (MES-SA/Dx5 [9]) | IC50 (MES-SA [4]; [18]) | IC50 (MES-SA/Dx5 [8]; read-out: pIC50 (converted)) | further results
1 | COc1ccc(NC(=S)NNC2=c3ccccc3=NC2=O)cc1 | Toxic |  |  |  |  |  |  |  |  |  |  |  |  |  |  |  |  |  |  |  | 
2 | COc1ccc(NC(=S)N/N=C2\C(=O)Nc3ccc(OC(F)(F)F)cc32)cc1 |  | 2.31 | 3.39 µM | 3.24 µM | 3.77 µM | 3.55 µM | 3.92 µM | 3.89 µM | 8.14 µM | 6.14 µM | 5.75 µM | 6.56 µM | 6.17 µM | inactive | 2.78 µM | 2.57 µM | 2.52 µM | inactive |  |  | Ratio IC50 [10]: 3.29
3 | C/C(=N\NC(=S)Nc1ccc(C)cc1)c1ccccn1 | Non-Toxic | 6.25 | 0.017 µM | 0.0162 µM | 0.021 µM | 0.0204 µM | 0.036 µM | 0.0331 µM | 0.065 µM | 0.016 µM | 0.017 µM | 0.0404 µM | 0.0372 µM |  | 0.0018 µM | 0.0017 µM | 0.029 µM | Active | 0.0417 µM | 0.0257 µM | Ratio IC50 [11]: 1.15; Activity (KB-V1 [12]): Active
4 | Oc1ccccc1/C=N/Nc1nc2ccccc2s1 |  | 2.04 | 3.16 µM | 3.09 µM | 6.01 µM | 5.89 µM | 11.7 µM | 11.7 µM | 23.2 µM | 24.7 µM | 23.4 µM | 18.1 µM | 15.8 µM | inactive | 10.5 µM | 9.55 µM | 4.55 µM | Active | 26.9 µM | 4.27 µM | Ratio IC50 [10]: 7.18
5 | COc1cc(N/N=C(\C)c2ccccn2)ncn1 | Non-Toxic | 2.62 | 0.14 µM | 0.132 µM | 0.027 µM | 0.0257 µM | 0.49 µM | 0.49 µM | 0.26 µM | 0.26 µM |  | 0.36 µM | 0.355 µM |  | 0.095 µM |  | 0.22 µM | Active | 0.339 µM | 0.234 µM | Ratio IC50 [13]: 4.33; Activity (A2780 ADR [14]): Active
6 | C/C(=N\Nc1nc2ccccc2s1)c1ccccc1O | Toxic | 1.91 | 8.74 µM | 8.32 µM |  | 9.77 µM | 12.1 µM | 11.5 µM | 21.6 µM | 12.5 µM | 12.3 µM | 14.3 µM | 13.8 µM | Active | 5.52 µM | 5.25 µM | 11.6 µM | Active | 21.4 µM | 8.91 µM | Ratio IC50 [10]: 1.9
7 | COc1cc(N/N=C2/C(=O)Nc3ccccc32)ncn1 |  |  |  |  |  |  |  |  |  |  | 91.2 µM |  | 55 µM |  |  | 129 µM |  |  |  |  | pIC50 (A2780): inactive; pIC50 (A2780 ADR [15]): inactive; IC50 (MES-SA [4]; mes-sa): Not Active
8 | Cc1ccc(NC(=S)N/N=C/c2ccccn2)cc1 | Non-Toxic | 4.55 | 0.048 µM | 0.0479 µM | 0.064 µM | 0.0631 µM | 0.92 µM | 0.891 µM | 0.79 µM | 0.396 µM | 0.363 µM | 0.74 µM | 0.724 µM |  | 0.076 µM | 0.0724 µM | 0.77 µM | Active | 0.759 µM | 0.562 µM | 
9 | CCc1ccc(/C=N/Nc2cc(OC)ncn2)nc1 |  | 1.41 | 1.3 µM | 1.29 µM | 0.63 µM | 0.617 µM | 1.57 µM | 1.55 µM | 2.33 µM | 1.55 µM |  | 1.23 µM | 1.23 µM |  | 1.11 µM |  | 2.11 µM | Active |  |  | Ratio IC50 [13]: 2.03; Activity (A2780 ADR [14]): Active
10 | COc1ccc(NC(=S)N/N=C2\C(=O)Nc3ccccc32)cc1 |  | 1.87 | 7.49 µM | 7.41 µM | 4.84 µM | 4.68 µM | 3.78 µM | 3.98 µM | 12.1 µM | 6.1 µM | 6.03 µM | 7.82 µM | 7.59 µM | inactive | 3.59 µM | 3.47 µM | 4.15 µM | inactive |  |  | Ratio IC50 [11]: 2.04; Ratio IC50 [13]: 1.6; Activity (KB-V1 [12]): inactive; inhibition (MES-SA/Dx5 [16]): Active; Activity (A2780 ADR [14]): inactive; Ratio IC50 [10]: 3.17
11 | COc1ccc(NC(=S)N/N=C(\C)c2ccccn2)cc1 |  | 22.59 | 0.046 µM | 0.0457 µM | 0.031 µM | 0.0282 µM | 1.75 µM | 1.05 µM | 0.25 µM | 0.34 µM | 0.339 µM | 0.95 µM | 0.692 µM | Active | 0.0142 µM | 0.0141 µM | 0.064 µM | Active | 0.229 µM | 0.0575 µM | Ratio IC50 [10]: 4.54
12 | Cc1ccc(NC(=S)N/N=C2\C(=O)Nc3ccccc32)cc1 | Toxic | 1.87 | 9.7 µM | 9.55 µM | 8.75 µM | 8.91 µM | 4 µM | 3.98 µM | 11.3 µM | 5.33 µM | 5.13 µM | 4.44 µM | 4.17 µM | inactive | 3.27 µM | 3.31 µM | 3.27 µM | Active |  |  | inhibition (MES-SA/Dx5 [16]): Active; Ratio IC50 [10]: 3.1
13 | C/C(=N\Nc1nc2ccccc2s1)c1ccccn1 | Non-Toxic | 17.58 | 0.094 µM | 0.0891 µM | 0.031 µM | 0.0302 µM | 0.28 µM | 0.295 µM | 0.25 µM | 0.2 µM | 0.219 µM | 0.34 µM | 0.372 µM |  | 0.014 µM | 0.0123 µM | 0.1 µM | Active | 0.24 µM | 0.0832 µM | 
14 | Cc1ccc(NC(=S)N/N=C/c2ccccc2O)cc1 | Toxic |  | 5.15 µM | 5.01 µM | 6.01 µM | 6.03 µM | 3.69 µM | 3.47 µM | 1.44 µM | 3.97 µM |  | 3.36 µM | 3.31 µM |  | 5.36 µM |  | 1.87 µM |  |  |  | 
